Screening data (PubChem BioAssay)
Compounds with a hit are over-represented: about 12% of the library has one in this group of screens.
b-catenin transl: modulators of beta-catenin nuclear translocation, primary screen, imaging, HeLa cells, immunofluorescence, high-content | nuclear translocation activity, % at 5 µM | hit rate 0.3% among 190,000 | AID 1665, 2009;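 active means nuclear translocation activity above 50% at 5 µM, with a well cell count of 50 or more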;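 further: per-cell ratio of nuclear to cytoplasmic median beta-catenin stain intensity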
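Test system: HeLa cells, endogenous beta-catenin; Compound: single 5 µM dose plus 0.02–20 µM confirmation series; Times: compound exposure 24 h at 37°C; Signal: fluorescence imaging of beta-catenin antibody stain plus DAPI; Read-out: % activation, nuclear-to-cytoplasmic median beta-catenin signal ratio per cell.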
CHOP inh: inhibitors of CHOP promoter induction, primary screen, cell-based, unfolded protein response, luciferase reporter. CHO-K1 CHOP-promoter luciferase, tunicamycin-induced, 15-18 h. inhibition, % at 10 µM. hit rate 3.8% among 220,000;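 active means compounds that reduced the stress-induced luciferase reporter signal by more than about 70% of percent inhibition, limit read from the data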
Autophagy mod: autophagy modulators in MEF cells, primary screen, imaging, high-content, MEF GFP-LC3 | hit rate 0.98% among 190,000 | calls only at 10 µM (by protocol) | MEF GFP-LC3 puncta imaging; test concentration mostly 10 µM;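 active means percentage of spot-positive cells more than 3 SD above its plate mean, without a fluorescence outlier flag or 80% toxicity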
Dynein transport: inhibitors of GR-EGFP nuclear translocation, primary screen, dynein cargo transport inhibitor project, imaging, high-content, 3617.4 mouse cells; test concentration mostly 20 µM; stimulated with dexamethasone, 1 µM; active compounds read low; z-score, hits read low; hit rate 0.47% among 220,000; AID 1381, 2008;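 active means plate z-score of nuclear minus cytoplasmic receptor signal below a set negative limit, without overly bright fluorescence or cell loss, cut at about -3.5 in these data, passing the limit was not always enough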;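 further: z-score of nuclear minus cytoplasmic ring GR-EGFP intensity difference per well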
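Also added: dexamethasone, 1.0 µM final. Medium: tet-free, stripped-serum medium. Detection: fixed, Hoechst-stained cells imaged at 10x for EGFP. Read-out: nuclear-to-cytoplasmic GR-EGFP distribution per well. Times: induction 48 h, compound 1 h, agonist 30 min.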
L major viab: Leishmania major promastigote growth inhibition, primary screen; Leishmania major promastigotes, resazurin fluorescence viability; inhibition, % at 10 µM; hit rate 9% among 200,000; AID 1063, 2008; in the data active means inhibition above about 50%;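 further: promastigotes grown with compound for 44 hours at 28 °C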
MT stabilizer: microtubule stabilizers in HeLa cells, primary screen, imaging, high-content imaging; % tubulin-high responders, % at 10 µM; HeLa tubulin immunostaining HCS, 24 h; share of cells brighter than vehicle mean+2SD; hit rate 0.83% among 200,000;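 active means plate Z-score above 3 for both tubulin-high and condensed-nucleus cell shares, with cell loss under 80%, at 10 µM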;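 further: anti alpha tubulin signal scored within the nucleus-defined area of each cell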
A number is an active result; . = inactive; / = no result shown; + = active, no number.

SMILES	b-catenin transl	CHOP inh	Autophagy mod	Dynein transport	L major viab	MT stabilizer
OCCC1CN(Cc2cn[nH]c2C2CCCCC2)CCN1C1CCCC1 (centres undefined)	.	.	.	.	.	.
CC(C)C(=O)N1CCN(c2ccc(NC(=O)c3ccc(Br)o3)cc2)CC1	.	.	.	.	.	.
O=C(NNC(=O)c1cccc(S(=O)(=O)N2CCc3ccccc32)c1)c1ccccc1	.	73	.	.	.	.
COc1ccc(-n2cc(CNCCCn3ccnc3)c(-c3ccccc3Cl)n2)cc1	.	.	.	.	100	.
CCn1ncc(/C=N/NS(=O)(=O)c2ccc(Cl)cc2)c1C	.	.	.	.	.	.
COc1ccc(C2CC(c3ccccc3)=NN2c2ccc(Cl)c(C(=O)O)c2)cc1 (centres undefined)	.	.	.	.	.	.
CCN(CC)c1ccc(NC(=O)c2ccccc2F)cc1	/	/	.	.	.	52
CC1(C)CC(=O)c2cc(C(=O)NCc3ccco3)c(=O)n(-c3ccccc3)c2C1	/	.	.	.	.	.
CC1CCCN(CC(=O)Nc2ccc(S(=O)(=O)N3CCCCC3)cc2)C1 (centres undefined)	.	.	.	.	92	.
COc1ccc(-c2cc(C(=O)N3CCN(c4ccccn4)CC3)c3ccccc3n2)cc1	.	.	.	.	.	29
COC(=O)c1cc2occc2n1Cc1c(F)cccc1Cl	.	.	.	.	.	.
CCOC(=O)CN1C=C(c2ccc3ccccc3n2)C(C[N+](=O)[O-])c2ccccc21 (centres undefined)	/	.	.	.	99.1	.
COC(=O)c1ccc(Oc2nc3c(c(=O)n(C)c(=O)n3C)n2CCC(C)C)cc1	/	75	.	.	.	.
O=C(O)CCC(=O)NNC(=O)c1cccc(Br)c1	.	.	.	.	59.6	.
Cc1ccc(NCC(=O)c2ccc([N+](=O)[O-])cc2)cc1	.	.	.	.	.	.
COc1cc(C(=O)NCC(c2cccnc2)N2CCN(c3ccccc3)CC2)cc(OC)c1OC (centres undefined)	.	.	.	.	67	.
S=C(c1ccc2c(c1)OCO2)N1CCOCC1	.	.	/	.	/	/
CCOC(=O)c1cc(C#N)c(Oc2ccccc2OC)nc1-c1ccccc1	.	.	.	.	.	.
S=C(c1ccc(Br)cc1)N1CCN(Cc2ccccc2)CC1	/	.	.	.	.	.
Cc1cccc(OCCCC(=O)NC(C)C)c1	.	.	.	.	.	.
Cc1nc2ccccn2c1C(=O)N/N=C/c1ccc([N+](=O)[O-])cc1	.	.	/	.	/	/
O=C1c2cccc3cccc(c23)C(=O)N1CC1CCN(CC(O)COCc2ccc3c(c2)OCO3)CC1 (centres undefined)	/	.	.	.	90	.
COc1ccc(CNC(=O)/C=C/c2ccccc2[N+](=O)[O-])cc1	.	.	.	.	.	.
CS(=O)Cc1cc(Sc2ccccc2)nc(-c2ccncc2)n1 (centres undefined)	.	.	.	.	.	.
COC(=O)c1cc(=O)n(Cc2cccs2)c(=Nc2ccc(F)cc2)s1	.	.	.	.	98	.
SMILES	b-catenin transl	CHOP inh	Autophagy mod	Dynein transport	L major viab	MT stabilizer
CCOC(=O)c1cccnc1SCC(=O)N(CC)c1cccc(C)c1	/	.	.	.	91.2	.
O=C(CSc1nc(-c2ccccc2)cc(=O)[nH]1)N1CCOCC1	.	.	.	.	.	.
COC(=O)c1c(NC(=O)c2ccc(Br)s2)sc2c1CCC2	.	.	.	.	.	.
Cc1cc(C(=O)N2CCC(C(=O)O)CC2)c(C)o1	.	.	/	.	/	/
CCC1CN(C(=O)Nc2ccc(C)cc2)c2cc(C)ccc2O1 (centres undefined)	.	.	+	.	.	.
O=C(NN=C1c2ccccc2-c2ccccc21)c1cccc(Br)c1	.	76.6	.	.	89.4	.
Cc1ccccc1Nc1c(-c2ccncc2)nc2ccc(Cl)cn12	.	.	.	.	75	.
